Experimental data gathered from unrelated publications.
Protocols differ between the studies behind these lines.
Target: Serine/threonine-protein kinase TBK1 (TBK1, Homo sapiens, UniProt Q9UHD2)
One construct used (Q9UHD2 1-729): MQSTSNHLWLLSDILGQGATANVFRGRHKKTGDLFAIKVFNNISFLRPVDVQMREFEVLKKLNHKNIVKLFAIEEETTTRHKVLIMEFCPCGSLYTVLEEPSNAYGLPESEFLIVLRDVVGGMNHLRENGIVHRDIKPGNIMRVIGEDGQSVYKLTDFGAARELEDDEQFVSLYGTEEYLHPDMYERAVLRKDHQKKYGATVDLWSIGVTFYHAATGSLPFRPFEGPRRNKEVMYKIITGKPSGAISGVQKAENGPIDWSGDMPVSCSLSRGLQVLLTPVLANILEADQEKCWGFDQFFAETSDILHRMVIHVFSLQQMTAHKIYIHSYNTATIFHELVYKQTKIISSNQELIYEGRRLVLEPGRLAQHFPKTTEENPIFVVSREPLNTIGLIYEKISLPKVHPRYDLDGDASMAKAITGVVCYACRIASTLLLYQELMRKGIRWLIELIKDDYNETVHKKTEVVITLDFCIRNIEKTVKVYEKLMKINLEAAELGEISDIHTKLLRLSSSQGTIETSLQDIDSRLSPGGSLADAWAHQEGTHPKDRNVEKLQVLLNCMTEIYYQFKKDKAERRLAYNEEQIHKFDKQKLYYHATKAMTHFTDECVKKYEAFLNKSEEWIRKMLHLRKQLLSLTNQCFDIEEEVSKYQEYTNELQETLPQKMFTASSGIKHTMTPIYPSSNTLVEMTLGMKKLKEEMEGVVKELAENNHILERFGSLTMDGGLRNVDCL

Cn1cncc1[C@](O)(COc1ccc(C#N)cc1-c1ccc(OC(F)(F)F)cc1)c1ccc(C#N)cc1 — remaining binding (cell-free assay, competition with immobilised ligand; 1 µM): 100%
COc1ncccc1-c1cnn2ccc(N3CCN(C(=O)OC(C)C)CC3)nc12 — remaining binding (binding, competition with immobilised ligand; 1 µM): 78%
Cc1nn(C)cc1-c1nc2c(N3CCN(Cc4ccc(Cl)cc4)CC3)c(Cl)cnc2[nH]1 — remaining binding (binding, competition with immobilised ligand; 1 µM): 90%
C#Cc1n[nH]c2c(-c3cn([C@@H](C)c4ccccc4)c(=O)[nH]c3=O)cc(F)cc12 — inhibition (enzyme activity, inhibitor; 0.1 µM): 4.4%
CC(C)(C)c1cc(C=C(C#N)C#N)cc(Br)c1O — remaining activity (enzyme activity, inhibitor; 0.5 µM): 90.2%
N#CC1(c2ccccn2)CCN(Cc2cc(C(=O)O)c(=O)n3ccccc23)CC1 — remaining binding (cell-free assay, competition with immobilised ligand; 1 µM): 98%
C#Cc1n[nH]c2c(-c3cn(C(C)c4ccccn4)c(=O)[nH]c3=O)cc(F)cc12 (centres unmarked) — inhibition (enzyme activity, inhibitor; 1 µM): 6.5%
Cn1cc(-c2cc(F)cc(N3CCn4c(cc5c4CCCC5)C3=O)c2CO)cc(Nc2ccc(N3CCN(C4COC4)CC3)cn2)c1=O — inhibition (enzyme activity, inhibitor; 0.1 µM): 18%
O=c1[nH]c2ccccc2n1C1CCN(Cc2ccc(-c3[nH]c4cc5ncnc5cc4nc3-c3ccccc3)cc2)CC1 — remaining signal (cell-free assay; 0.5 µM): 92.7%
COc1cc(Nc2ncc(F)c(Nc3ccc4c(n3)NC(=O)C(C)(C)O4)n2)cc(OC)c1OC — inhibition (binding; 10 µM): 100%
Cn1cc(-c2cccc(N3CCc4c(sc5c4CC(C)(C)C5)C3=O)c2CO)cc(Nc2ccncn2)c1=O — inhibition (enzyme activity, inhibitor; 1 µM): 4%
